Measurements from different studies.
Protocols differ between the studies behind these lines.
Target: 5'-AMP-activated protein kinase catalytic subunit alpha-2 (PRKAA2, Homo sapiens, UniProt P54646)

| SMILES | effect on | mode | method | tested at | quantity | result |
| --- | --- | --- | --- | --- | --- | --- |
| Cc1cnc(NC2CCOCC2)nc1-n1cnc(C(=O)NC(CN)c2cc(F)cc(Cl)c2)c1 (stereo not shown) | enzyme activity | inhibitor | radiometric | 1 µM | remaining activity | 31% |
| CCCCN(CCCC)C(=O)CN1C[C@H](c2cc(OC)c3c(c2)OCO3)[C@@H](C(=O)O)[C@@H]1CC(C)(C)CCC | cell-free assay | – | competition with immobilised ligand | 1 µM | remaining binding | 100% |
| CCN(CC)c1ccc(C2=NNC(=O)CC2C)cc1[N+](=O)[O-] (stereo not shown) | enzyme activity | inhibitor | – | 10 µM | remaining activity | 108% |
| CCCOc1ccc(OC)c(F)c1C(=O)c1ccc(C(=O)N[C@@H]2CNC[C@H]2NC(=O)c2ccc3[nH]ncc3c2)cc1 | enzyme activity | inhibitor | – | 0.75 µM | remaining activity | 6% |
| COc1cc(Cl)c(C(=O)N[C@@H](CN[C@H]2CC[C@@H](N)CC2)Cc2ccc(C#N)cc2)cc1-c1ccc(CN[C@H](C)c2ccc(C)cc2)o1 | enzyme activity | inhibitor | – | 1 µM | remaining activity | 89% |
| Cc1ccc(C(=O)NCc2ccsc2)cc1C#Cc1cn(C(C)C)c2ncnc(N)c12 | enzyme activity | inhibitor | – | 1 µM | activity vs control | 80% |
| O=C(O)c1cc(-c2ccc(C3CCNCC3)cc2)c2ccc(-c3ccc(C(F)(F)F)cc3)cc2c1 | cell-free assay | – | competition with immobilised ligand | 1 µM | remaining binding | 100% |
| CCCCNc1ncc2c(-c3ccc(F)cc3)nn(C[C@H]3CC[C@H](N)CC3)c2n1 | target engagement in cells | inhibitor | chemoproteomics | 20 mM | inhibition | 22.8% |
| Cc1ccc(C(=O)Nc2ccc(CN3CCN(C)CC3)c(C(F)(F)F)c2)cc1C#Cc1cnc2cccnn12 | enzyme activity | – | – | 23.5 nM | remaining activity | 99% |
| COc1cccc2c(NCc3ccccc3)nc(-n3c(N)nc4ccccc43)nc12 | target engagement in cells | inhibitor | chemoproteomics | 20 mM | inhibition | 11.9% |
| CC1=C(C#N)C(c2ccc3c(c2)c(NC(=O)c2ccccc2C)nn3C)C(C#N)=C(C)N1 | cell-free assay | – | competition with immobilised ligand | 1 µM | remaining binding | 99% |
| C=CC(=O)Nc1cc(Nc2nccc(Nc3cc(Cl)c(F)cc3C(C)(C)O)n2)c(OC)cc1N1CC[C@@H](N(C)C)C1 | enzyme activity | inhibitor | – | 1 µM | inhibition | 12% |
| COc1cc(-c2cc(-c3ccc(N4CCNCC4)cc3)cnc2C)cc(OC)c1OC | enzyme activity | inhibitor | – | 1 µM | inhibition | 1% |
